# In the library only some 3.3% were active in any assay of this set; here they are far more common.
# SENP6 inh: SENP6 protease inhibitors, primary screen, biochemical, luminescence, uHTS; hit rate 1.8% among 330,000; Sentrin-specific protease 6 (Homo sapiens), Q9GZR1; Recombinant SENP6 catalytic domain, aminoluciferin luminescence; inhibition, % at 10 µM; AID 2599, 2010;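 active means inhibition above about 50% at the single tested dose, limit read from the data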;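 further: plate controls were DMSO wells with enzyme for no effect and DMSO wells lacking enzyme for full effect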
# SENP8 block-1: SENP8 protease inhibitors, primary screen, biochemical, luminescence; Sentrin-specific protease 8 (Homo sapiens), Q96LD8; purified SENP8, Z-RLRGG-aminoluciferin cleavage; inhibition, % at 10 µM; hit rate 1.2% among 330,000; AID 2540, 2010; in the data active means inhibition above about 50%
# Target sequence (Q96LD8 whole entry, looked up): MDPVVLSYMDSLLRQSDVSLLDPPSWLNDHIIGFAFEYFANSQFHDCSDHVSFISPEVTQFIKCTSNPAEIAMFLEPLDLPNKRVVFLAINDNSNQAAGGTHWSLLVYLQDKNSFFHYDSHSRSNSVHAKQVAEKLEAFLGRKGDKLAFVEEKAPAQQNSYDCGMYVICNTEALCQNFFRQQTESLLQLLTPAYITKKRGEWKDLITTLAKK
# CendR NRP1 mod: modulators of CendR peptide binding to NRP-1, primary screen, biochemical, fluorescence polarization, uHTS | inhibition, % at 25 µM | FAM-RPARPAR peptide binding to NRP-1 | hit rate 0.85% among 360,000 | Neuropilin-1 (Homo sapiens), O14786 | AID 602438, 2012;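 active means inhibition or corrected inhibition above about 18%, plus a signal ratio from 0.5 to 1.5, limit read from the data, passing the limit was not always enough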
# SENP7 inh: SENP7 protease inhibitors, primary screen, biochemical, luminescence, uHTS; Sentrin-specific protease 7 (Homo sapiens), Q9BQF6; recombinant SENP7, Z-RLRGG-aminoluciferin luminescence, 40 min; inhibition, % at 5 µM; hit rate 1.5% among 330,000;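 active means inhibition above about 50% at the single test dose, limit read from the data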;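 further: plate controls were DMSO with enzyme for no effect and no enzyme buffer wells for full effect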
# Target sequence (Q9BQF6 706-1050 limits assumed): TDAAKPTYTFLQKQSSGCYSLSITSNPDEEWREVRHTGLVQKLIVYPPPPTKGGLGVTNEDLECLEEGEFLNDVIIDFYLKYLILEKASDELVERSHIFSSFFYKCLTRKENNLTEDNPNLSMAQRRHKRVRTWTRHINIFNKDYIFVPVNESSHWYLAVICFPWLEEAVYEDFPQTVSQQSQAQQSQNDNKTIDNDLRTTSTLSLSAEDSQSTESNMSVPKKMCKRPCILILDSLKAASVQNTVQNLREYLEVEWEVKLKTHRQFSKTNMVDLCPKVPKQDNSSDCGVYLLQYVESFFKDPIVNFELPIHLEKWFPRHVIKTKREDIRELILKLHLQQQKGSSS
# SENP8 block-2: human SENP8 protease inhibitors, primary screen, biochemical, fluorescence, Nedd8 protein substrate, uHTS | recombinant SENP8 | hit rate 0.64% among 360,000 | Sentrin-specific protease 8 (Homo sapiens), Q96LD8 | inhibition, % at 20 µM; in the data active means inhibition mostly above about 40%, no sharp cut-off; inactive means mostly below about 27%
# SENP1 inh: human SENP1 catalytic domain inhibitors, primary screen, biochemical, FRET, uHTS. Sentrin-specific protease 1 (Homo sapiens), Q9P0U3. recombinant SENP1 catalytic domain, CyPet-SUMO1-YPet FRET cleavage. inhibition, % at 10 µM. hit rate 0.21% among 360,000. AID 624204, 2012;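 active means inhibition at least 30% at 10 µM, raw YFP signal under a set limit, fluorescence ratio 0.5 to 1.5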;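 further: 0% = enzyme with DMSO and 100% = no enzyme wells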
#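 Material – human SENP1 catalytic domain · Input – SENP1 enzyme, 20 pM final · Compound dosing – single concentration of 10 µM compound, 0.5% DMSO final · Timing – enzyme reaction for 50 min at room temperature, dark · Measured by – FRET fluorescence in CFP and YFP emission channels · Control set – no-enzyme wells low, DMSO-plus-enzyme wells high control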
# Active calls of the source: *; i = inactive; x = no result given.
SMILES,SENP6 inh,SENP8 block-1,CendR NRP1 mod,SENP7 inh,SENP8 block-2,SENP1 inh
CC(C)(C)C(C(=O)NC1CCCC1)N1CCN(c2ncccc2C#N)CC1 (stereo unspecified),x,x,29.6*,x,-41.0,22.4
Cc1cc(O)ccc1N/C=C/c1onc(C)c1[N+](=O)[O-],87.4*,46.7,-4.9,96.6*,26.5,23.1
O=C(NCCCn1ccnc1)c1nn2c(C(F)(F)F)cc(-c3ccc(Br)cc3)nc2c1Cl,-11.0,-7.4,29.7*,0.2,-19.9,-7.3
COc1ccc(NC(=O)Nc2ncccc2C)cc1,-25.9,-4.9,-9.8,-13.4,18.2,1.1
O=C(Nc1ccccc1Cl)c1ccccc1Cl,-7.7,-10.1,2.4,11.5,15.0,1.4
O=C(Nc1ccc(Br)cc1)C1CCCN1S(=O)(=O)c1cccs1 (stereo unspecified),-21.8,-10.9,-5.5,-11.0,3.4,-2.4
O=C1NC[C@H](Cc2ccc(O)cc2)N(C[C@@H]2CCCN2C[C@H](Cc2ccccc2)N2C[C@H](Cc3ccc(O)cc3)N(CC3CCCCCC3)C(=O)C2=O)C1=O,x,x,5.9,x,14.3,1.3
CCn1c(=O)cc(SCC(=O)N2CCCCC2)c2ccccc21,-9.1,-5.9,22.0*,-7.2,-21.4,2.5
COc1ccc(C)c2sc(=NC(=O)c3ccc(C(C)=O)cc3)n(C)c12,89.0*,81.6*,-2.3,97.2*,-305.3,-15.3
O=C(O)c1ccccc1C(=O)Nc1cccc([N+](=O)[O-])c1,9.9,2.9,11.8,2.1,23.1,2.9
C[C@H]1CN([C@@H](C)CO)C(=O)c2cc(Br)cnc2O[C@@H]1CN(C)S(=O)(=O)c1ccccc1,x,x,-2.2,x,5.6,0.1
CCOc1ccc(-n2c(C)nc(O)c2N=Nc2ccccc2)cc1,-2.1,3.0,5.5,6.5,43.0*,9.6
Cc1ccccc1Oc1ccc2c(c1)[C@@H]1C[C@H](N(C)C(=O)Nc3cc(Cl)cc(Cl)c3)[C@H]([C@H](C)O)C(=O)N1CC2,x,x,35.1*,x,-4.6,-3.4
COC(=O)[C@]1(C)N[C@H](CN(C)C(=O)C2CCCCC2)[C@@H]2C(=O)N(C)C(=O)[C@@H]21,-9.1,-2.6,-8.3,-1.2,11.8,-0.7
COC(=O)c1ccccc1NC(=O)COC(=O)c1ccccc1N=Nc1ccc(N(C)C)cc1,-7.4,-0.3,-1.1,3.3,42.1*,3.3
COc1ccccc1N(C(=O)CNC(=O)c1ccco1)C(C(=O)NC1CCCC1)c1ccco1 (stereo unspecified),-6.1,-2.3,17.9*,-2.3,14.3,0.7
COc1ccc(/C=C/C(=O)c2cc3c(cc2N)OCO3)cc1,94.9*,96.2*,8.3,95.7*,-0.4,-5.5
Cc1ccc(C(=O)N2[C@@H]3CN(C)C(=O)[C@@]2(C)[C@H]2C(=O)N(Cc4ccccc4)C(=O)[C@@H]32)cc1,x,x,9.6,x,11.4,1.7
COC(=O)c1ccc2c(c1)NC(=O)CS2,-20.9,-1.8,-7.1,3.5,-9.8,-3.8
CC(=O)NC(=O)c1cnn(-c2ccccc2)c1N,6.9,-2.8,36.4*,-3.4,18.8,-0.4
CCn1c2ccccc2c2cc(NC(=O)N3CCOCC3)ccc21,-18.6,-7.9,1.5,-11.7,-340.8,32.3*
O=C1C(=O)c2ccccc2C([O-])=C1[n+]1ccccc1,40.5,12.7,-1.7,6.3,59.2*,-0.3
COc1ccc(C2C(C#N)=C(/N=C/N3CCN(C)CC3)OC3=C2C(=O)CC(C)(C)C3)cc1OC (stereo unspecified),-27.1,-7.4,9.3,50.3*,5.4,-0.2
N#CC(c1cccc([N+](=O)[O-])c1)C(CC(=O)c1ccccc1)c1ccccc1 (stereo unspecified),x,x,-2.0,x,14.3,2.5
Cc1ccc(CN2C(=O)CSCC2(C)C(=O)NC(C)C)cc1 (stereo unspecified),x,x,11.7,x,10.9,3.4
SMILES,SENP6 inh,SENP8 block-1,CendR NRP1 mod,SENP7 inh,SENP8 block-2,SENP1 inh
COc1cccc(/C=N/Nc2nn3cnnc3c3ccccc23)c1O,0.8,2.0,-6.8,3.1,14.1,55.5*
Cc1cc(=O)oc(C)c1C(=O)Nc1ccc2nsnc2c1,-35.7,-4.0,27.0*,-3.9,-370.1,4.2
Cn1cc(Cc2ccc(C(=O)N3CCN(Cc4ccccc4)CC3)cn2)c2ccccc21,x,x,-12.2,x,-12.7,-0.6
N=C1C=CC=C2C1=NC1(CCCCC1)N2O,11.4,9.5,10.2,0.8,35.5*,3.9
CCC(=O)NC(=S)Nc1ccc(S(=O)(=O)NC(C)=O)cc1,5.1,2.0,24.7*,4.0,9.3,0.3
Cc1ccc(S(=O)(=O)Nc2ccccc2C(C(=O)OC(C)(C)C)C(=O)OC(C)(C)C)cc1,x,x,-11.1,x,6.5,-0.1
COc1ccc(C(=O)Nn2cnnc2)cc1,2.0,-3.6,10.4,12.3,12.5,2.6
Cc1ccc(C(=O)Nc2ccc3c(c2)OCO3)cc1NC(=O)c1ccco1,-11.1,-0.7,2.1,10.4,3.8,2.5
CCNC(=O)C1CCCN(C(=O)c2ccco2)CC1 (stereo unspecified),x,x,6.6,x,8.4,2.6
COc1ncnc2c1ncn2CCCNCc1ccccc1,x,x,-3.6,x,-17.0,3.5
c1cnc2c(SCc3ccc(-c4nnco4)cc3)cccc2c1,35.8,3.0,3.4,13.1,i,-0.8
O=C(Nc1cccc(-c2nn[nH]n2)c1)c1ccc(Br)s1,33.7,29.7,1.0,27.7,5.2,1.7
CC(=O)Nc1cccc(NC(=O)C2CCCO2)c1 (stereo unspecified),x,x,2.0,x,15.8,-1.9
O=C(NCCCN1CCOCC1)C(=O)NCC1CCCO1 (stereo unspecified),-8.7,-7.2,-1.6,-5.7,29.6,2.9
CCOC(=O)C1=C(C(=O)OCC)N(CC2CCCCC2)CCC1=O,x,x,-9.6,x,13.2,-0.1
COc1ccccc1-c1cccc([C@@H]2C[C@H]3[C@H](CON3C)CN2S(=O)(=O)c2ccccc2C)c1,x,x,4.4,x,-2.2,0.4
C=CCn1c(-c2ccc(Cl)cc2)cnc1SC(C)C(N)=O (stereo unspecified),-11.1,-5.5,19.4*,3.5,3.9,-0.6
O=C(NCCN1CCOCC1)C(=O)NCC1CCCO1 (stereo unspecified),-24.6,-9.6,37.9*,-4.6,-2.5,-0.5
Cc1c(Cl)cccc1NC(=O)CCCn1cnc([N+](=O)[O-])n1,-11.5,-1.3,-0.8,5.2,25.2,-1.6
C=CCNc1nc(-c2ccc3c(c2)OCCO3)cs1,90.2*,82.3*,1.3,65.9*,10.4,-2.7
O=C(NC1CCCC1)C1c2ccccc2OCC(=O)N1Cc1ccco1 (stereo unspecified),x,x,12.7,x,9.1,-0.4
CCCOc1ccc(C2C(C(=O)OC)=CN(CCOC)C=C2C(=O)OC)cc1,0.2,2.6,27.9*,-0.2,-398.1,-165.7
